Reference: ChEMBL document CHEMBL1156669, “Aldehyde dehydrogenase inhibitors: alpha,beta-acetylenic N-substituted aminothiolesters are reversible growth inhibitors of normal epithelial but irreversible apoptogens for cancer epithelial cells from human prostate in culture” (Eur J Med Chem, 2008)
Activity calls are given as the source filed them. No cut-off for these calls is given here.

Columns and labels:
BaF3 = assay: Induction of apoptosis in mouse BAF3 cells overexpressing bcl2; type: functional, cell-based
[1] = biological target: Aldehyde dehydrogenase 1 (Saccharomyces cerevisiae); assay: Inhibition of ALDH1
[2] = biological target: T1, Aldehyde dehydrogenase 1, mitochondrial (Saccharomyces cerevisiae) (UniProt P22281); assay: Inhibition of yeast ALDH1 at 600 uM
T1 sequence (whole entry): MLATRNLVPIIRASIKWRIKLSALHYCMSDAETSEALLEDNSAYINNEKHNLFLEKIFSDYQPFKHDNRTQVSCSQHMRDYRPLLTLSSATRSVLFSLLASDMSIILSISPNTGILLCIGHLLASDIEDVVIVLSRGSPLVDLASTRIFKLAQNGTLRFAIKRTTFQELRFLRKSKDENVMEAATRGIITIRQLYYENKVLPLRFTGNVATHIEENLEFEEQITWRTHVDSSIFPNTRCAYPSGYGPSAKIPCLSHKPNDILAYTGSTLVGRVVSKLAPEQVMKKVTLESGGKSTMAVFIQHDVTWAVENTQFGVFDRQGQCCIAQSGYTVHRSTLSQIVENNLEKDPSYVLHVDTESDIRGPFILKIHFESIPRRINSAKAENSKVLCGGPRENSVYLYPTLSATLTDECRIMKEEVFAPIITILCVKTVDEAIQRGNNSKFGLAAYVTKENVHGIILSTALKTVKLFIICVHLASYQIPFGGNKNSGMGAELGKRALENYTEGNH

MRC5 = assay: Growth inhibition of human MRC5 cells; type: cell-based
DU-145 [3] = assay: Growth inhibition of human DU145 cells administered after 3 days; type: functional, cell-based; conditions: DU-145, 72 h
In short: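 DU145 in RPMI 1640 with 10% FCS; 1 × 10⁵ cells per well in 24-well plates, compound added 4 h after seeding. After 3 days the adherent sheet was washed twice with PBS and harvested in 0.14 M NaOH, and protein content measured. IC50 is the mean of three experiments.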

[4] = Growth inhibition of HPEN cells administered after 3 days; type: cell-based; conditions: Homo sapiens, 72 h
In short: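 HPENC in PrEGM with supplement and 10% FCS; 1 × 10⁵ cells per well in 24-well plates, compound added 4 h after seeding once adhered. After 3 days, growth read as protein content. IC50 is the mean of three experiments.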

[5] = Growth inhibition of human androgen-sensitive MOP cells after 3 days; type: functional; conditions: 72 h
In short: (§1)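 MOP (androgen-sensitive, LNCaP grown long-term in steroid-deprived medium) and ME (from regrown MOP xenografts under androgen) in RPMI 1640 with 5% charcoal-treated FCS. Seeded 1 × 10⁵ cells per well in 24-well plates, compound added at 4 h, cell count by Coulter counter after 3 days. IC50 is the mean of three experiments.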

[6] = Growth inhibition of human androgen-resistant ME cells after 3 days; type: functional; conditions: 72 h; in short: as §1
DU-145 [7] = assay: Growth inhibition of human DU145 cells at 2 uM after 3 days; type: functional; conditions: DU-145, 72 h
In short: (§2)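 Cells seeded at 1 × 10⁵ per well in 24-well plates; compound added 4 h post-seeding and left for 3 days. Growth inhibition measured as protein content relative to control. HPENC values are means of three experiments in duplicate; DU145 values are means of five experiments in duplicate.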

DU-145 [8] = assay: Growth inhibition of human DU145 cells at 5 uM after 3 days; type: functional; conditions: DU-145, 72 h; in short: as §2
DU-145 [9] = assay: Growth inhibition of human DU145 cells at 10 uM after 3 days; type: functional; conditions: DU-145, 72 h; in short: as §2
[10] = Growth inhibition of HPEN cells at 2 uM after 3 days; type: cell-based; conditions: human; in short: as §2
[11] = Growth inhibition of HPEN cells at 5 uM after 3 days; type: cell-based; conditions: human; in short: as §2
[12] = Growth inhibition of HPEN cells at 10 uM after 3 days; type: cell-based; conditions: human; in short: as §2
DU-145 [13] = assay: Reversal of growth inhibition in human DU145 cells assessed as increase in cell number at 10 uM after 8 days; type: functional
In short: (§3)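 Cells seeded in six wells and treated from 4 h after seeding. Two wells were left in the original drug-containing medium for a further 5 days. Growth measured on day 8 as protein content of adherent cells and expressed as the day 8/day 3 ratio. EtOH vehicle controls were handled identically. Two experiments in duplicate.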

DU-145 [14] = assay: Reversal of growth inhibition in human DU145 cells assessed as increase in cell number at 15 uM after 8 days; type: functional; in short: as §3
DU-145 [15] = assay: Reversal of growth inhibition in human DU145 cells assessed as increase in cell number at 10 uM on day 3 replaced with fresh medium without drug and measured after 8 days; type: functional
In short: (§4)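 Cells were treated for 3 days. The medium was then aspirated, the sheet washed with PBS and fresh drug-free medium added, followed by 5 more days of culture. Growth measured on day 8 as adherent-cell protein and expressed relative to the day-3 protein content of parallel wells. Two experiments in duplicate.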

DU-145 [16] = assay: Reversal of growth inhibition in human DU145 cells assessed as increase in cell number at 15 uM on day 3 replaced with fresh medium without drug and measured after 8 days; type: functional; in short: as §4
[17] = Reversal of growth inhibition in HPEN cells assessed as increase in cell number at 10 uM after 8 days; type: cell-based; conditions: human, 192 h; in short: as §3
[18] = Reversal of growth inhibition in HPEN cells assessed as increase in cell number at 15 uM after 8 days; type: cell-based; conditions: human, 192 h; in short: as §3
[19] = Reversal of growth inhibition in HPEN cells assessed as increase in cell number at 10 uM on day 3 replaced with fresh medium without drug and measured after 8 days; type: cell-based; conditions: human, 192 h; in short: as §4
[20] = Reversal of growth inhibition in HPEN cells assessed as increase in cell number at 15 uM on day 3 replaced with fresh medium without drug and measured after 8 days; type: cell-based; conditions: human, 192 h; in short: as §4
[21] = biological target: T2, Aldehyde dehydrogenase 1A1 (Homo sapiens) (UniProt P00352); assay: Inhibition of ALDH1 in human DU145 cells at 2.5 uM after 3 days; type: cell-based; conditions: DU-145
T2 sequence (whole entry): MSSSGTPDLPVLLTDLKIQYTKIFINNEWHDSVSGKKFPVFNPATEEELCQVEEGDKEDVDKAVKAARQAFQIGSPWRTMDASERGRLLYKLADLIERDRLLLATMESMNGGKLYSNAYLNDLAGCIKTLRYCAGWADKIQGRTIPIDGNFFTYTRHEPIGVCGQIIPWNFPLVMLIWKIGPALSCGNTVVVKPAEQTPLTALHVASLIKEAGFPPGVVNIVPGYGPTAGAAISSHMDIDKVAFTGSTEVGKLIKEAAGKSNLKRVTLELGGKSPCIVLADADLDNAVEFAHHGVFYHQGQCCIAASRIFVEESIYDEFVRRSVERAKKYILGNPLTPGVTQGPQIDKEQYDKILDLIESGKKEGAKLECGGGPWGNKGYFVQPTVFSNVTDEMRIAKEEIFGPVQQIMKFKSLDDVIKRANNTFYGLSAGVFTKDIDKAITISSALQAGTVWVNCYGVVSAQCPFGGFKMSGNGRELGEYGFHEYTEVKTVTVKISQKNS
In short: (§5)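 DU145 treated for 3 days, trypsinised, washed in PBS and lysed in 60 mM sodium phosphate pH 7 with 1% Triton X-100 and 1 mM EDTA, 30 min at 4 °C; lysate spun at 48,000g for 30 min. ALDH1: supernatant in phosphate pH 8.5, 1 mM EDTA, 100 mM KCl, 2.35 mM NAD, propanal substrate. ALDH3: 5 mM benzaldehyde, 2.5 mM NADP, 1 mM pyrazole. Two experiments in duplicate.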

[22] = biological target: T2, Aldehyde dehydrogenase 1A1 (Homo sapiens); assay: Inhibition of ALDH1 in human DU145 cells at 5 uM after 3 days; type: cell-based; conditions: DU-145; in short: as §5
[23] = biological target: T2, Aldehyde dehydrogenase 1A1 (Homo sapiens); assay: Inhibition of ALDH1 in human DU145 cells at 7.5 uM after 3 days; type: cell-based; conditions: DU-145; in short: as §5
[24] = biological target: T3, Aldehyde dehydrogenase, dimeric NADP-preferring (Homo sapiens) (UniProt P30838); assay: Inhibition of ALDH3 in human DU145 cells at 2.5 uM after 3 days; type: cell-based; conditions: DU-145; in short: as §5
T3 sequence (whole entry): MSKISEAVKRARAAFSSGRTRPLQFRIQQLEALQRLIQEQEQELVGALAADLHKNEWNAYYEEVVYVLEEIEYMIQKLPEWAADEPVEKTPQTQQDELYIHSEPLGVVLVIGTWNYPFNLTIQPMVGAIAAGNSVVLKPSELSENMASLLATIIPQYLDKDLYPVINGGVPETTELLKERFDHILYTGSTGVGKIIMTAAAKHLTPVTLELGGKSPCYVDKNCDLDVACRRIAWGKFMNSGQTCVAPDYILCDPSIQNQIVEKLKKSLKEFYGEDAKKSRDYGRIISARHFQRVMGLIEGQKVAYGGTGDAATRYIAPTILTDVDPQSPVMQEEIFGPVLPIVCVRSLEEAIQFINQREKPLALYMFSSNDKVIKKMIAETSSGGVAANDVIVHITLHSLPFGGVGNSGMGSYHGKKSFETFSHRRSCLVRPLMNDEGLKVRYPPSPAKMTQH

[25] = biological target: T3, Aldehyde dehydrogenase, dimeric NADP-preferring (Homo sapiens); assay: Inhibition of ALDH3 in human DU145 cells at 5 uM after 3 days; type: cell-based; conditions: DU-145; in short: as §5
[26] = biological target: T3, Aldehyde dehydrogenase, dimeric NADP-preferring (Homo sapiens); assay: Inhibition of ALDH3 in human DU145 cells at 7.5 uM after 3 days; type: cell-based; conditions: DU-145; in short: as §5
DU-145 [27] = assay: Growth inhibition of human DU145 cells at 15 uM after 3 days; type: functional; conditions: DU-145, 72 h
In short: (§6)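 Vehicle controls received 0.5% EtOH. Cells seeded at 1 × 10⁵ per well, compound added at 4 h. Growth inhibition measured by protein content at day 3; two experiments, each in duplicate.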

[28] = Growth inhibition of HPEN cells at 15 uM after 3 days; type: cell-based; conditions: human; in short: as §6
[29] = Growth inhibition of rat JM2 cells; type: functional, cell-based
RH7777 = assay: Growth inhibition of RH7777 cells; type: functional, cell-based; conditions: Rattus norvegicus
DU-145 [30] = assay: Increase in superoxide anion level in human DU145 cells at 10 uM after 3 days by flow cytometry; type: functional, cell-based
DU-145 [31] = assay: Decrease in redox potential in human DU145 cells at 10 uM after 3 days by flow cytometry; type: functional, cell-based
DU-145 [32] = assay: Induction of apoptosis in human DU145 cells assessed as apoptotic cells in flow cytometry region H1 at 10 uM after 3 days by flow cytometry
DU-145 [33] = assay: Induction of apoptosis in human DU145 cells assessed as apoptotic cells in flow cytometry region H3 at 10 uM after 3 days by flow cytometry

CSC(=O)C#CC(C)(C)N
IC50 (BaF3): 4 µM
Ki [1]: 280 µM

CSC(=O)C#CC(C)(C)N1CCOCC1
IC50 (BaF3): 12 µM
inhibition [2]: 15%
IC50 (MRC5): 29 µM
IC50 (DU-145 [3]): 9.3 µM
IC50 [4]: > 10 µM
IC50 [5]: 10 µM
IC50 [6]: 10 µM
inhibition at 2 µM (DU-145 [7]): 0%
inhibition at 5 µM (DU-145 [8]): 8%
inhibition at 10 µM (DU-145 [9]): 70%
inhibition at 72 h, 2 µM [10]: 3%
inhibition at 72 h, 5 µM [11]: 6%
inhibition at 72 h, 10 µM [12]: 11%
Activity (DU-145 [13]): 3
Activity (DU-145 [14]): 1.9
Activity (DU-145 [15]): 2.6
Activity (DU-145 [16]): 1.6
Activity [17]: 0.4
Activity [18]: 1.4
Activity [19]: 1.6
Activity [20]: 2.6
inhibition [21]: 3%
inhibition [22]: 20%
inhibition [23]: 32%
inhibition [24]: 40%
inhibition [25]: 60%
inhibition [26]: 78%
inhibition at 15 µM (DU-145 [27]): 88%
inhibition at 72 h, 15 µM [28]: 37%

CSC(=O)C#CC(C)(C)N1Cc2ccccc2C1
IC50 (DU-145 [3]): 6.2 µM

CSC(=O)C#CC(C)(C)N1CCSCC1
IC50 (DU-145 [3]): 54 µM

CCCN(CCC)C(C)(C)C#CC(=O)SC
IC50 (DU-145 [3]): 12.6 µM

CSC(=O)C#CC(C)(C)[N+](C)(C)C
IC50 (DU-145 [3]): > 600 µM
IC50 [4]: 590 µM

CSC(=O)C#CC(C)(C)N(C)C
IC50 [29]: 10 µM
IC50 (RH7777): 10 µM
IC50 (MRC5): 8 µM
IC50 (DU-145 [3]): 7.2 µM
IC50 [4]: 9.7 µM
IC50 [5]: 3 µM
IC50 [6]: 3 µM
inhibition at 2 µM (DU-145 [7]): 6%
inhibition at 5 µM (DU-145 [8]): 34%
inhibition at 10 µM (DU-145 [9]): 78%
inhibition at 72 h, 2 µM [10]: 6%
inhibition at 72 h, 5 µM [11]: 23%
inhibition at 72 h, 10 µM [12]: 60%
Activity (DU-145 [13]): 2.5
Activity (DU-145 [15]): 2.7
Activity [17]: 0.9
Activity [19]: 2.8
Activity (DU-145 [30]): Active
inhibition [21]: 15%
inhibition [22]: 40%
inhibition [23]: 78%
inhibition [24]: 40%
inhibition [25]: 62%
inhibition [26]: 100%
Activity (DU-145 [31]): Active
Activity (DU-145 [32]): Active
Activity (DU-145 [33]): Active

CSC(=O)C#CC(C)(C)N(C)c1ccccc1
IC50 (DU-145 [3]): 12.5 µM
